Data taken from ChEMBL document CHEMBL4715918, “Syntheses and evaluation of acridone-naphthalimide derivatives for regulating oncogene PDGFR-β expression” (Bioorg Med Chem, 2021).

Legend:
[1] = test system: MCF7; test: Binding affinity to wild type PDGFRbeta promoter (unknown origin) in human MCF7 cells assessed as down regulation of PDGFRbeta mRNA expression at 1.25 to 20 uM after 12 hrs by RT-PCR analysis; assay type: cell-based; conditions: dose 1.25-20 µM
[2] = test system: MCF7; test: Binding affinity to wild type PDGFRbeta promoter (unknown origin) in human MCF7 cells assessed as down regulation of PDGFRbeta expression at 1.25 to 20 uM after 12 hrs; conditions: dose 1.25-20 µM
[3] = test system: MCF7; test: Induction apoptosis in human MCF7 cells assessed as late apoptotic cells at 1.25 uM incubated for 24 hrs by Annexin-FTTC/PI staining based flow cytometric analysis (reference value: 0%); assay type: functional
[4] = test system: MCF7; test: Antitumour activity against human MCF7 cells xenografted in nude BALB/c mouse assessed as tumour growth inhibition at 10 mg/kg, ip administered for 34 days relative to control; assay type: functional; conditions: 816 h, time 34 day, read-out: TGI
[5] = test system: MCF7; test: Induction apoptosis in human MCF7 cells assessed as early apoptotic cells at 5 uM incubated for 24 hrs by Annexin-FTTC/PI staining based flow cytometric analysis (reference value: 0.28%); assay type: functional
[6] = molecular target: Quadruplex DNA; test: Binding affinity to FAM-labeled 5'-biotin-d [GCTGGGAGAAGGGGGGGCGGCGGGGCAGGGAGGGTGGACGC]-3' G4-quadruplex DNA (unknown origin) by microscale thermophoresis assay; assay type: nucleic-acid assay
Procedure, shortened: (§1)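 Microscale thermophoresis with DNA held constant at 1 µM. Compound serially diluted 3:4 from 10 µM over 12 points. Samples run in standard glass capillaries with LED and laser power both at 20%. KD derived by fitting.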

[7] = molecular target: Quadruplex DNA; test: Binding affinity to 5'-biotin-d [GCTGGGAGAAGGGGGGGCGGCGGGGCAGGGAGGGTGGACGC]-3' G4-quadruplex DNA (unknown origin) by surface plasmon resonance assay; assay type: nucleic-acid assay
Procedure, shortened: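 SPR: biotinylated oligomers were captured on a neutravidin chip at ~1000 RU, with a blank reference cell. Running buffer was 20 mM MES pH 5.5, 100 mM KCl, 0.05% Tween-20 for the i-motif, or 50 mM Tris-HCl pH 7.4, 100 mM KCl for the G-quadruplex. Ligand was injected at 0–10 μM (six concentrations), with 200 s association and 300 s dissociation at 25 °C.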

[8] = test system: MCF7; test: Induction of cell cycle arrest in human MCF7 cells assessed as accumulation at G2/M phase at 0.625 to 10 uM after 48 hrs by propidium iodide staining based flow cytometric analysis (reference value: 15.8%); assay type: functional; conditions: dose 0.625-10 µM
Procedure, shortened: (§2)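 MCF-7 cells, 2 × 10^5/well, were pre-grown 12 h, then treated with 10, 5, 2.5, 1.25, 0.625 μM compound or DMSO. Cells were fixed in 75% ethanol at −20 °C overnight. Staining was 50 μg/mL PI with RNase A, 30 min at room temperature in the dark. Flow cytometry collected 10,000 events; phase distribution was determined.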

[9] = Toxicity in nude BALB/c mouse xenografted with human MCF7 cells assessed as heart weight at 2.5 to 10 mg/kg, ip administered for 34 days; assay type: organism-based; conditions: in vivo, 816 h, dose 2.5-10 mg/kg, time 34 day
Procedure, shortened: (§3)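 Nude BALB/c females bearing subcutaneous MCF-7 xenografts were dosed ip once daily for 34 days at 2.5, 5.0 or 10 mg/kg, with saline vehicle (100 µL) as control. Body weight was recorded every 2 days. After euthanasia by cervical dislocation, heart, liver, spleen and kidney were removed and weighed.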

[10] = test system: MCF7; test: Inhibition of colony formation in human MCF7 cells after 7 days by crystal staining based assay; assay type: functional, cell-based; conditions: dose 0.3125-2.5 µM, time 7.0 day
Procedure, shortened: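 MCF-7 cells were seeded at 1,000/well and grown 24 h, then exposed 7 days to 2.5, 1.25, 0.625, 0.3125 μM compound or DMSO. Colonies were fixed in methanol, stained with crystal violet and imaged.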

[11] = test system: MCF7; test: Induction apoptosis in human MCF7 cells assessed as viable cells at 1.25 uM incubated for 24 hrs by Annexin-FTTC/PI staining based flow cytometric analysis (reference value: 99.7%); assay type: functional; conditions: read-out: Activity
[12] = Toxicity in nude BALB/c mouse xenografted with human MCF7 cells assessed as liver weight at 2.5 to 10 mg/kg, ip administered for 34 days; assay type: organism-based; conditions: in vivo, 816 h, dose 2.5-10 mg/kg, time 34 day; procedure, shortened: as §3
[13] = Binding affinity to 5'-FAM-GCGTCCACCCTCCCTGCCCCGCCGCCCCCCCTTCTCCCAGC-TAMRA-3' i-motif DNA (unknown origin) at pH 5.5 assessed as unfolding i-motif structure
[14] = test system: Quadruplex DNA; test: Binding affinity to 5'-biotin-d [GCTGGGAGAAGGGGGGGCGGCGGGGCAGGGAGGGTGGACGC]-3' G4-quadruplex DNA (unknown origin) assessed as change in melting temperature at 10 uM by CD spectroscopy; assay type: nucleic-acid assay
Procedure, shortened: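 Oligomer 2 µM in Tris-HCl pH 7.4, annealed (95 °C for 5 min, slow cooling, 4 °C overnight). Ligand 10 µM. CD ellipticity followed at 263 nm over 25–95 °C; ΔTm taken against DNA alone.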

[15] = Toxicity in nude BALB/c mouse xenografted with human MCF7 cells assessed as reduction in body weight at 2.5 to 10 mg/kg, ip administered for 34 days; assay type: organism-based; conditions: in vivo, 816 h, dose 2.5-10 mg/kg, time 34 day; procedure, shortened: as §3
[16] = test system: MCF7; test: Induction of cell cycle arrest in human MCF7 cells assessed as accumulation at G0/G1 phase at 0.625 to 10 uM after 48 hrs by propidium iodide staining based flow cytometric analysis (reference value: 75.7%); assay type: functional; conditions: dose 0.625-10 µM; procedure, shortened: as §2
[17] = test system: MCF7; test: Induction apoptosis in human MCF7 cells assessed as necrotic cells at 5 uM incubated for 24 hrs by Annexin-FTTC/PI staining based flow cytometric analysis (reference value: 0.11%); assay type: functional
[18] = Binding affinity to FAM-labeled 5'-biotin-d[TATAGCTATA-HEG-TATAGCTATA]- 3' duplex DNA (unknown origin) by microscale thermophoresis assay; procedure, shortened: as §1
[19] = test system: Quadruplex DNA; test: Binding affinity to 5'-FAM-GGGAGAAGGGGGGGCGGCGGGGCAGGGAGGGTGGAC-TAMRA-3' G4-quadruplex DNA (unknown origin) assessed as stabilization G4-quadruplex structure by measuring increase in I585/I518 ratio by FRET assay; assay type: nucleic-acid assay; conditions: dose 2-10 equiv
Procedure, shortened: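 FRET probe dual-labelled FAM/TAMRA, annealed, 10 µM in 10 mM Tris-HCl pH 7.4 with 10 mM KCl; compound added in equal volume. Emission 500–700 nm recorded, corrected for compound signal in the same buffer; I585/I518 ratio compared.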

[20] = test system: Quadruplex DNA; test: Binding affinity to 5'-biotin-d [GCTGGGAGAAGGGGGGGCGGCGGGGCAGGGAGGGTGGACGC]-3' G4-quadruplex DNA (unknown origin) assessed as decrease in positive peak by CD spectroscopy; assay type: nucleic-acid assay; conditions: dose 2-10 equiv
Procedure, shortened: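 CD spectra: oligomers at 2 μM final, in BPES pH 5.5 (i-motif) or Tris-HCl pH 7.4 (G-quadruplex). Samples were annealed (95 °C 5 min, slow cool, 4 °C overnight), then titrated with increasing compound. Spectra were recorded at 25 °C over 230–330 nm in a 1 mm cuvette, buffer-subtracted, averaged and smoothed.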

[21] = Toxicity in nude BALB/c mouse xenografted with human MCF7 cells assessed as lung weight at 2.5 to 10 mg/kg, ip administered for 34 days; assay type: organism-based; conditions: in vivo, 816 h, dose 2.5-10 mg/kg, time 34 day

Kd [6]: 6.11 µM
Kd [7]: 3.23 µM
Activity [13]: Dose-dependent effect
ΔTm [14]: > 20 °C
Kd [18]: 529 µM
Activity [19]: Dose-dependent effect
Activity [20]: Dose-dependent effect
Compound: Cc1ccc2c(c1)c(=O)c1cc(C(=O)NCCCN(C)CCCN3C(=O)c4cccc5c(N6CCN(C)CC6)ccc(c45)C3=O)ccc1n2-c1ccc(C(=O)NCCCN(C)CCCN2C(=O)c3cccc4c(N5CCN(C)CC5)ccc(c34)C2=O)cc1
Activity [1]: Dose-dependent effect
Activity [2]: Dose-dependent effect
Activity [3]: 0.8%
inhibition in vivo at 10 mg/kg [4]: 56.5%
Activity [5]: 33.5%
Activity [8]: 31.5%
Activity [9]: Non-Toxic
inhibition [10]: Dose-dependent effect
viability at 1.25 µM [11]: 91.4%
Activity [12]: Non-Toxic
Activity [15]: Non-Toxic
Activity [16]: 48.1%
Activity [17]: 2.42%
Activity [21]: Non-Toxic
